Experimental findings from ChEMBL document CHEMBL1145030, “Novel pyrazolo[3,4-d]pyrimidine-based inhibitors of Staphlococcus aureus DNA polymerase III: design, synthesis, and biological evaluation” (J Med Chem, 2003) are described below.

Assay [1] deals with Nucleic Acid. Briefly: Inhibitory activity against DNA polymerase III (DNA pol III) of Staphylococcus aureus at a concentration of 500 uM; NA means Inactive. Type of assay: nucleic-acid assay. Put shortly:
(§1)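 S. aureus pol III was PCR-cloned into pET15, expressed in BL21 (1 mM IPTG), and purified on HiTrapQ then HiTrap Blue. Enzyme-started, it ran 30 min at 30 °C and was stopped with cold TCA/NaPPi. Incorporation was read by filter capture and scintillation counting.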

The subject of another assay is Streptococcus pneumoniae. Briefly: Antibacterial activity against Streptococcus pneumoniae. Type of assay: functional. Put shortly:
(§2)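 Broth microdilution MIC against B. subtilis F2, E. faecium RLA-1, S. aureus MB2865 and S. pneumoniae MCL5350. Compounds were DMSO stocks, serially 2-fold diluted from 100 μM final, at 5% final DMSO, with a DMSO vehicle control. Wells were inoculated from cultures diluted in PBS and incubated overnight at 37 °C. MIC was scored visually as the lowest concentration preventing growth.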

The next assay has as its system Staphylococcus aureus. Briefly: Antibacterial activity against Staphylococcus aureus. Format: functional. An outline of the steps: as §2
Assay [2] has as its system Nucleic Acid. Briefly: Inhibitory activity against DNA polymerase III (DNA pol III) of Staphylococcus aureus at a concentration of 500 uM. Type of assay: nucleic-acid assay. Put shortly:
as §1

The test system of another assay is Bacillus subtilis. The assay can be described thus: Antibacterial activity against Bacillus subtilis. Type of assay: functional. Put shortly: as §2
In assay [3] the test system is Nucleic Acid. The assay can be described thus: Inhibitory activity against DNA polymerase III (DNA pol III) of Staphylococcus aureus. Type of assay: nucleic-acid assay. Put shortly:
as §1

The next assay has as its system Enterococcus faecium. The assay can be described thus: Antibacterial activity against Enterococcus faecium. Format: functional. An outline of the steps:
as §2

≈ marks a conversion by molar mass, not a printed value. Calls of active or inactive are those of the source.

The inhibition is the relative decrease from the control value, in per cent. In the case of `Cc1ccc(CNc2nc(O)c3c[nH]nc3n2)c(C)c1`, the inhibition with Nucleic Acid [1] amounted to 12%.
One may read the MIC as the smallest concentration in the dilution series that meets the test's criterion for growth inhibition. Higher therefore signals a need for much substance. Usually IC50 stands for the point on the concentration scale where inhibition reaches its midpoint. Consider `CCc1cc(Nc2nc(O)c3c[nH]nc3n2)ccc1C`, for which the minimal inhibitory concentration (MIC) with Streptococcus pneumoniae was 13 µg/mL (≈ 48.3 µM); in the assay with Staphylococcus aureus, 27 µg/mL (≈ 100 µM); against Bacillus subtilis, 7 µg/mL (≈ 26 µM); in the assay on Enterococcus faecium it was 13 µg/mL (≈ 48.3 µM). In the assay on Nucleic Acid [2], the inhibition was 88%. In the assay with Nucleic Acid [3], this compound yielded an IC50 of 68 µM.
Regarding `Oc1[nH]c(NCc2ccccc2)nc2nncc1-2`, in the assay on Nucleic Acid [2], the inhibition turned out to be 32%.
`Oc1[nH]c(NCc2ccc(F)c(Cl)c2)nc2nncc1-2`: the inhibition in the assay on Nucleic Acid [2] is 24%.
Turning to `Cc1ccc(Nc2nc(O)c3c[nH]nc3n2)cc1Br`, the MIC is 8 µg/mL (≈ 25 µM) in the assay with Streptococcus pneumoniae, 8 µg/mL (≈ 25 µM) in the assay with Staphylococcus aureus, 8 µg/mL (≈ 25 µM) against Bacillus subtilis and 16 µg/mL (≈ 50 µM) in the assay with Enterococcus faecium. Moreover, the inhibition with Nucleic Acid [2] amounted to 69%. The compound also came in with an IC50 in the assay on Nucleic Acid [3] of 129 µM.
Consider `Oc1[nH]c(NCc2ccc(Br)cc2)nc2nncc1-2`, for which, in the assay with Nucleic Acid [2], the inhibition turned out to be 23%.
Consider `COc1cccc(CNc2nc(O)c3c[nH]nc3n2)c1`, for which the NA entry in the assay with Nucleic Acid [1] is “inactive”.
`Oc1[nH]c(NCc2ccc(Cl)c(Cl)c2)nc2nncc1-2` gave an inhibition in the assay with Nucleic Acid [2] of 58%. For the same compound, the half-inhibitory concentration (IC50) with Nucleic Acid [3] was 108 µM.
For the compound `Cc1ccc(Nc2nc(O)c3c[nH]nc3n2)cc1I`, the MIC in the assay on Streptococcus pneumoniae turned out to be 9 µg/mL (≈ 24.5 µM); against Staphylococcus aureus, 9 µg/mL (≈ 24.5 µM); against Bacillus subtilis, 9 µg/mL (≈ 24.5 µM); against Enterococcus faecium, 18 µg/mL (≈ 49 µM). In addition, the inhibition in the assay on Nucleic Acid [2] amounted to 86%. In the assay with Nucleic Acid [3], this compound had an IC50 of 71 µM.
As for `COc1ccc(CNc2nc(O)c3c[nH]nc3n2)cc1`, the inhibition with Nucleic Acid [2] is 10%.
On to `Cc1ccc(Nc2nc(O)c3c[nH]nc3n2)cc1Cl`, for which the MIC amounted to 14 µg/mL (≈ 50.8 µM) in the assay with Streptococcus pneumoniae, 14 µg/mL (≈ 50.8 µM) in the assay with Staphylococcus aureus, 7 µg/mL (≈ 25.4 µM) with Bacillus subtilis and 28 µg/mL (≈ 102 µM) in the assay on Enterococcus faecium. In the assay with Nucleic Acid [2], this compound yielded an inhibition of 62%. The same compound registered an IC50 with Nucleic Acid [3] of 214 µM.
`Oc1[nH]c(NCc2ccccc2Cl)nc2nncc1-2`: the NA entry in the assay on Nucleic Acid [1] was “inactive”.
For `Cc1ccc(Nc2nc(O)c3c[nH]nc3n2)cc1C`, the MIC was 26 µg/mL (≈ 102 µM) with Streptococcus pneumoniae and 13 µg/mL (≈ 50.9 µM) against Bacillus subtilis. The compound further gave an inhibition in the assay on Nucleic Acid [2] of 36%.
Take `Oc1[nH]c(NCc2cccc(C(F)(F)F)c2)nc2nncc1-2`: in the assay with Nucleic Acid [1], the NA entry is “inactive”.
The same measure, in the same setting: next, `CC(C)c1ccc(CNc2nc(O)c3c[nH]nc3n2)cc1`: “inactive”.
